Results as given in publication PMC4422293 (Drug Design, Development and Therapy, 2015).
Read-outs that look alike come from different tables or passages of the source.

Experiments:
[1] = system: Acinetobacter baumannii ATCC 19606; test: MIC by broth dilution; type: cell-based; conditions: ATCC19606, Table 4, mean of three replicates
[2] = system: Enterococcus faecium EF1509 (VRE); test: MIC by broth dilution; type: cell-based
[3] = system: K. pneumoniae NR-15411 (KPC); test: MIC by broth dilution; type: cell-based; conditions: Klebsiella pneumoniae
[4] = system: Klebsiella pneumoniae NR-15410 (KPC); test: MIC by broth dilution; type: cell-based
S. aureus = test: Antibacterial activity / killing of S. aureus; type: cell-based; conditions: Staphylococcus aureus
[5] = Cytotoxicity against mammalian cells; type: cell-based; conditions: human, HeLa cells (ATCC CCL-2.2)
How it was run: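 HeLa cells (ATCC CCL-2.2) were exposed to the test compound for 72 h. CC50 is the concentration giving a half-maximal decrease in viability, averaged over two replicate assays.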

E. faecium F118 (VRE) = test: MIC by broth dilution; type: cell-based; conditions: Enterococcus faecium
[6] = system: Staphylococcus aureus 1094 (MRSA); test: MIC by broth dilution; type: cell-based
P. aeruginosa ATCC 27853 = test: MIC by broth dilution; type: cell-based; conditions: Pseudomonas aeruginosa, ATCC27853
[7] = system: DNA, cell wall, protein, and lipid synthesis in S. aureus NCTC 8325; test: Macromolecular synthesis assays, all pathways; type: cell-based, Staphylococcus aureus
[8] = Surface plasmon resonance binding to immobilized 3-Lipid II
How it was run: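 SPR was run at 25°C on a Biacore T100. About 50 RU of farnesyl (3-isoprene) Lipid II was amine-coupled to a CM5 chip. Running buffer was 10 mM HEPES, 150 mM NaCl, 0.05% P20, pH 7.4 (±3 mM EDTA) with 10% DMSO. Screening injections were at 10 μM, with control-cell subtraction and 30 s regeneration in 50 mM NaOH. Kd came from binding isotherms, averaged over three assays.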

[9] = system: Enterobacter aerogenes ATCC 13048; test: MIC by broth dilution; type: cell-based; conditions: Klebsiella aerogenes, ATCC13048
[10] = system: S. aureus HFH-30123 (MRSA); test: MIC by broth dilution; type: cell-based; conditions: Staphylococcus aureus
[11] = system: Enterobacter cloacae ATCC 13047; test: MIC by broth dilution; type: cell-based; conditions: ATCC13047
[12] = system: Acinetobacter baumannii BAA-1605; test: MIC by broth dilution; type: cell-based; conditions: BAA1605
[13] = system: Pseudomonas aeruginosa X13273; test: MIC by broth dilution; type: cell-based
S. aureus (VISA) NRS22 = test: MIC by broth dilution; type: cell-based, Staphylococcus aureus; conditions: Table S2; unit not given
[14] = system: Staphylococcus aureus (USA300) MRSA; test: MIC by broth dilution; type: cell-based; conditions: Table S2; unit not given
[15] = system: Staphylococcus aureus (VISA) ATCC 700699; test: MIC by broth dilution; type: cell-based; conditions: Table S2; unit not given
[16] = read-out: Lipid II binding (Kd), Table 4, averages of three replicate assays

Compound	MIC [1] [µg/mL]	MIC [2] [µg/mL]	MIC [3] [µg/mL]	MIC [4] [µg/mL]	CC50 at 72 h [5] [µg/mL]	MIC (E. faecium F118 (VRE)) [µg/mL]	MIC [6] [µg/mL]	MIC (P. aeruginosa ATCC 27853) [µg/mL]	Kd [8, 16] [µM]	MIC [9] [µg/mL]	MIC [10] [µg/mL]	MIC [11] [µg/mL]	MIC [12] [µg/mL]	MIC [13] [µg/mL]	further results
CC(C)C[n+]1c(/C=C/C=C2/N(C)c3ccccc3C2(C)C)cc(-c2ccccc2)cc1-c1ccccc1.F[B-](F)(F)F [SF-5-331, 1-Isobutyl-2,4-diphenyl-6-((1E,3E)-3-(1,3,3-trimethylindolin-2-ylidene)prop-1-en-1-yl)pyridin-1-ium tetrafluoroborate]	8	0.5	32	16	0.26	2	1	32	0.34 ± 0.24	32	1	32	8	8	MIC (S. aureus): 1 µg/mL; inhibition of macromolecular synthesis pathways [7]: inhibited all pathways at low concentrations
CN[C@H](CC(C)C)C(=O)N[C@H]1C(=O)N[C@@H](CC(N)=O)C(=O)N[C@H]2C(=O)N[C@H]3C(=O)N[C@H](C(=O)N[C@H](C(=O)O)c4cc(O)cc(O)c4-c4cc3ccc4O)[C@H](O)c3ccc(c(Cl)c3)Oc3cc2cc(c3O[C@@H]2O[C@H](CO)[C@@H](O)[C@H](O)[C@H]2O[C@H]2C[C@](C)(N)[C@H](O)[C@H](C)O2)Oc2ccc(cc2Cl)[C@H]1O [Vancomycin]	–	–	–	–	–	–	–	–	–	–	–	–	–	–	Antibacterial activity (MIC) (S. aureus (VISA) NRS22): 8; Antibacterial activity (MIC) [14]: ≤ 0.5; Antibacterial activity (MIC) [15]: 8
CN1/C(=C/C=C/c2cc(-c3ccccc3)cc(-c3ccccc3)[n+]2C)C(C)(C)c2ccccc21.F[B-](F)(F)F [SF-5-219, 1-Methyl-2,4-diphenyl-6-((1E,3E)-3-(1,3,3-trimethylindolin-2-ylidene)prop-1-en-1-yl)pyridin-1-ium tetrafluoroborate]	8	0.5	32	32	0.25	5	1	≥ 32	7.4 ± 3.08	32	1	≥ 32	8	≥ 32	–
CC(C)[n+]1c(/C=C/C=C2/N(C)c3ccccc3C2(C)C)cc(-c2ccccc2)cc1-c1ccccc1.F[B-](F)(F)F [SF-5-330, 1-Isopropyl-2,4-diphenyl-6-((1E,3E)-3-(1,3,3-trimethylindolin-2-ylidene)prop-1-en-1-yl)pyridin-1-ium tetrafluoroborate]	8	0.5	25.4	10	0.33	5	1	8	0.54 ± 0.16	8	1	16	8	4	MIC (S. aureus): 1 µg/mL; inhibition of macromolecular synthesis pathways [7]: inhibited all pathways at low concentrations
CN(C)CC[n+]1c(/C=C/C=C2/N(C)c3ccccc3C2(C)C)cc(-c2ccccc2)cc1-c1ccccc1.F[B-](F)(F)F [SF-5-334, 1-(2-(Dimethylamino)ethyl)-2,4-diphenyl-6-((1E,3E)-3-(1,3,3-trimethylindolin-2-ylidene)prop-1-en-1-yl) pyridin-1-ium tetrafluoroborate]	32	8	≥ 32	≥ 32	2.25	32	16	≥ 32	1.9 ± 0.86	≥ 32	16	≥ 32	32	≥ 32	–
CCOc1ccc(-c2cc(C=CC=C3N(C)c4ccccc4C3(C)C)o[c+](-c3ccc(OCC)cc3)c2)cc1 [BAS00127537, 2,4-Bis-(4-ethoxy-phenyl)-6-[3-(1,3,3-trimethyl-1,3-dihydro-indol-2-ylidene)-propenyl]-pyranylium]	–	–	–	–	–	–	–	–	–	–	–	–	–	–	reduction in Lipid II-binding affinity compared to BAS00127538 ([8]; from Table 1): ~ 15 fold
Cc1cc(-c2ccccc2)cc(-c2ccccc2)[n+]1C [Z56760026, 1,2-Dimethyl-4,6-diphenylpyridin-1-ium]	–	–	–	–	–	–	–	–	–	–	–	–	–	–	Kd ([8]; read-out: Lipid II binding Kd): 37 µM
CN1/C(=C/C=C/c2cc(-c3ccccc3)cc(-c3ccccc3)[n+]2CCO)C(C)(C)c2ccccc21.F[B-](F)(F)F [SF-5-332, 1-(2-Hydroxyethyl)-2,4-diphenyl-6-((1E,3E)-3-(1,3,3-trimethylindolin-2-ylidene)prop-1-en-1-yl)pyridin-1-ium tetrafluoroborate]	20.2	1	≥ 32	≥ 32	0.8	8	1	≥ 32	4.4 ± 3.02	≥ 32	1	≥ 32	20.2	≥ 32	–
